One assay addresses Mu-type opioid receptor (Rattus norvegicus, UniProt P33535). The assay can be described thus: Inhibitory activity against Opioid receptor mu 1 using [3H]DAMGO.
In assay [1] the target is T1, Delta-type opioid receptor (Mus musculus, UniProt P32300). The assay can be described thus: Binding affinity towards Opioid receptor delta 1. The method, boiled down: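 Competition binding against [³H]DPDPE on membranes of CHO cells stably transfected with cloned δ opioid receptors, under standard (equilibrium) conditions. The IC₅₀ is displacement of radioligand, averaged over 3–7 independent determinations ± SEM.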

Assay [2] addresses T1, Delta-type opioid receptor. Kind of assay: Inhibitory activity against Opioid receptor delta 1 using [3H]DPDPE. The method, boiled down: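 Competition binding on membranes of CHO cells stably transfected with cloned δ opioid receptors, using [³H]DPDPE as radioligand under standard (equilibrium) conditions. IC50 is the mean ± SEM of 3–7 independent determinations.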
Assay [3] addresses Delta-type opioid receptor (Mus musculus) (UniProt P32300). Kind of assay: Inhibition of cyclic adenosine 3',5'-monophosphate (cAMP) formation by recombinant Opioid receptor delta 1 in adenylyl cyclase assay. The class given is functional. To be noted: concentration not given here.
Assay [4] concerns the target Kappa-type opioid receptor (Cavia porcellus, UniProt P41144). The assay can be described thus: Inhibitory activity against Opioid receptor kappa 1 using [3H]diprenorphine.

SMILES strings stand for the structures. Non-standard residues stand in square brackets, D forms with d. Residues, ends and D or L forms follow the SMILES beside them. *: point of attachment. Phe(4-NH2) = Nc1ccc(C[C@H](N)C(=O)O)cc1; Tic = O=C(O)[C@@H]1Cc2ccccc2CN1; BrAc = O=C(CBr)*

Sequence of Mu-type opioid receptor (P33535 whole entry): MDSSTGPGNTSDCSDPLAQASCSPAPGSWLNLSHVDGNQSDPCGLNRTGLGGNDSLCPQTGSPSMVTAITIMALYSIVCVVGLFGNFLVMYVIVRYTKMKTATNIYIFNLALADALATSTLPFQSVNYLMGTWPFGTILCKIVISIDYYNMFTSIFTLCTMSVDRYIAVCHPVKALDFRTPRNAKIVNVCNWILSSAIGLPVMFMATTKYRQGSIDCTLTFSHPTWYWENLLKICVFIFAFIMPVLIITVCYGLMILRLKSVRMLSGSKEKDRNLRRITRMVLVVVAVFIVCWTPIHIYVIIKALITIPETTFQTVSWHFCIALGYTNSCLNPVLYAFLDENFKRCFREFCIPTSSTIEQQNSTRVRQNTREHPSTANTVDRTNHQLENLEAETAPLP
T1 sequence (P32300 whole entry): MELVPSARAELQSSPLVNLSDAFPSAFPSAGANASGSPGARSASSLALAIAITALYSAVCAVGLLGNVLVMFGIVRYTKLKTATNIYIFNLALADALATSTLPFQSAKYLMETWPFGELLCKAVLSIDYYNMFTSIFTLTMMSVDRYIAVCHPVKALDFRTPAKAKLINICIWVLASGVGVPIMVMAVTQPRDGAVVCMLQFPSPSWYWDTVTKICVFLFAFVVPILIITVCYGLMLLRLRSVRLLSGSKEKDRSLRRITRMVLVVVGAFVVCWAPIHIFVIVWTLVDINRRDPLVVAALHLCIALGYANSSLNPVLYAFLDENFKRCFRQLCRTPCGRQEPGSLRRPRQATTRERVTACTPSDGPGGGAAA
Sequence of Kappa-type opioid receptor (P41144 whole entry): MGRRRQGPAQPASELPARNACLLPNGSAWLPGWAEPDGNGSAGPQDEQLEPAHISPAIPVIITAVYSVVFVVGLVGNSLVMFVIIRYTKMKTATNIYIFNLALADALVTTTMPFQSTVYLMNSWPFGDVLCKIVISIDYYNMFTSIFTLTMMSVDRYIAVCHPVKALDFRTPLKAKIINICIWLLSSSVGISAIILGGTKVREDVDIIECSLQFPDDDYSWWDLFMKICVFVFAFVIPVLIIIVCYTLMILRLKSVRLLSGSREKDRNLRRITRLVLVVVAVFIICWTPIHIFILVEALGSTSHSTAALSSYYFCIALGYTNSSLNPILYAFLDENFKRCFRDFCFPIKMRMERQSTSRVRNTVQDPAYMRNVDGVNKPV
Sequence of Delta-type opioid receptor (Mus musculus) (P32300 whole entry): as the sequence (P32300 whole entry) above

Consider `N[C@@H](Cc1ccc(O)cc1)C(=O)N1Cc2ccccc2C[C@H]1C(=O)N[C@@H](Cc1ccccc1)C(=O)N[C@@H](Cc1ccccc1)C(=O)O` (H-Y[Tic]FF-OH), for which the IC50 (in general, the midpoint of a concentration-inhibition curve) against Mu-type opioid receptor is 10000 nM; in assay [2], 14.1 nM. Besides, the inhibition constant Ki (commonly the equilibrium dissociation constant of an inhibitor or competing ligand from its target) in assay [1] worked out at 1.22 nM.
For the compound `N[C@@H](Cc1ccc(O)cc1)C(=O)N1Cc2ccccc2C[C@H]1C(=O)N[C@@H](Cc1ccccc1)C(=O)N[C@@H](Cc1ccc(NC(=O)CBr)cc1)C(=O)O` (H-Y[Tic]F[Phe(4-NH2)](BrAc)-OH), the IC50 at Mu-type opioid receptor was more than 5390 nM; in assay [2] it was 5.4 nM; in assay [4], more than 10000 nM. Moreover, the inhibition (as a rule, the relative decrease from the control value, in per cent) in assay [3] worked out at 65%.
On to `Nc1ccc(C[C@H](NC(=O)[C@H](Cc2ccccc2)NC(=O)[C@@H]2Cc3ccccc3CN2C(=O)[C@@H](N)Cc2ccc(O)cc2)C(=O)O)cc1` (H-Y[Tic]F[Phe(4-NH2)]-OH), for which the IC50 at Mu-type opioid receptor is more than 10000 nM; in assay [2] it was 19.9 nM; in assay [4], more than 10000 nM.
For the compound `N[C@@H](Cc1ccc(O)cc1)C(=O)N1Cc2ccccc2C[C@H]1C(=O)N[C@@H](Cc1ccc(NC(=O)CBr)cc1)C(=O)N[C@@H](Cc1ccccc1)C(=O)O` (H-Y[Tic][Phe(4-NH2)](BrAc)F-OH), the IC50 is more than 10000 nM at Mu-type opioid receptor and 65 nM in assay [2].
As for `Nc1ccc(C[C@H](NC(=O)[C@@H]2Cc3ccccc3CN2C(=O)[C@@H](N)Cc2ccc(O)cc2)C(=O)N[C@@H](Cc2ccccc2)C(=O)O)cc1` (H-Y[Tic][Phe(4-NH2)]F-OH), the IC50 against Mu-type opioid receptor is more than 10000 nM; in assay [2] it was 36.2 nM.

Source of the values: ChEMBL document CHEMBL1135756, “Solid phase synthesis and evaluation of Tyr-Tic-Phe-Phe(p-NHCOCH(2)Br) ([Phe(p-bromoacetamide)(4)]TIPP), a potent affinity label for delta opioid receptors” (J Med Chem, 2002).
